Measurements reported in ChEMBL document CHEMBL4411261, “Down-Regulation of the Androgen Receptor by G-Quadruplex Ligands Sensitizes Castration-Resistant Prostate Cancer Cells to Enzalutamide” (J Med Chem, 2018).
Each block holds one compound with its values, some of them ahead of it. Calls of active or inactive are those of the source. The calls are words filed in the database; no cut-off is given here.

How the values were obtained:
[1] = test system: Quadruplex DNA; test: Stabilization of AR G-quadruplex oligonucleotide in human 22Rv1 cells assessed as reduction in AR mRNA expression at IC50 by RT-PCR analysis; format: cell-based; conditions: TDE = time-dependent effect
[2] = test system: Quadruplex DNA; test: Stabilization of AR G-quadruplex oligonucleotide in human 22Rv1 cells assessed as reduction in AR-FL protein level by immunoblotting assay; format: cell-based
[3] = test system: Quadruplex DNA; test: Stabilization of AR G-quadruplex oligonucleotide in human LNCAP cells assessed as reduction in AR-FL protein level by immunoblotting assay; format: cell-based
How it was run: (§1)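 Lysate proteins immunoblotted. Vinculin or β-actin used as loading control, peroxidase-linked secondary antibodies, ECL chemiluminescent detection, autoradiography, densitometric scan. Untreated cells received DMSO.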

[4] = test system: Quadruplex DNA; test: Stabilization of AR G-quadruplex oligonucleotide in human 22Rv1 cells assessed as reduction in AR-Vs protein level by immunoblotting assay; format: cell-based
[5] = test system: Quadruplex DNA; test: Stabilization of AR G-quadruplex oligonucleotide in human LNCAP cells assessed as reduction in AR mRNA expression at IC50 by RT-PCR analysis; format: cell-based; conditions: TDE = time-dependent effect
How it was run: (§2)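 Cells grown in RPMI-1640 with 10% fetal calf serum, 37 °C, 5% CO2, treated at an equitoxic concentration. Transcripts quantified by TaqMan real-time RT-PCR, normalized to RNaseP, expressed as relative quantity versus untreated cells (calibrator) by the 2−ΔΔCt method.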

[6] = test system: PC-3; test: Cytotoxicity against human PC3 cells assessed as reduction in cell viability after 48 hrs by MTS assay; format: functional, cell-based; conditions: PC-3, 48 h
How it was run: (§3)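 Cells kept in RPMI-1640 with 10% fetal calf serum, 37 °C, 5% CO2. Seeded, after 24 h treated with 0.0001, 0.001, 0.01, 0.1, 1 and 10 μM compound (DMSO stocks freshly diluted in medium) for 48 h. MTS added 4 h, absorbance 490 nm; IC50 from curves of % viability inhibition versus DMSO-treated cells against log concentration.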

[7] = test system: Quadruplex DNA; test: Stabilization of AR G-quadruplex oligonucleotide in human 22Rv1 cells assessed as reduction in basal AR mRNA expression at IC50 after 6 to 72 hrs by RT-PCR analysis; format: cell-based
How it was run: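 Transcripts quantified by TaqMan real-time PCR with RNaseP as normalizer; relative quantity versus untreated cells by the 2−ΔΔCt method. Panel genes measured with a 92-gene cancer-mechanism TaqMan array.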

[8] = test system: CWR22R; test: Cytotoxicity against human 22Rv1 cells expressing full length androgen receptor H875Y point mutant assessed as reduction in cell viability after 48 hrs by MTS assay; format: functional, cell-based; conditions: 22Rv1, 48 h; how it was run: as §3
[9] = test system: LNCaP; test: Cytotoxicity against human LNCAP cells expressing androgen receptor T877A point mutant assessed as reduction in cell viability after 48 hrs by MTS assay; format: functional, cell-based; how it was run: as §3
[10] = test system: DU-145; test: Cytotoxicity against human DU145 cells assessed as reduction in cell viability after 48 hrs by MTS assay; format: functional, cell-based; conditions: DU-145, 48 h; how it was run: as §3
[11] = test system: Quadruplex DNA; test: Stabilization of AR G-quadruplex oligonucleotide in human LNCAP cells assessed as reduction in PSA protein level by immunoblotting assay; format: cell-based; how it was run: as §1
[12] = test system: Quadruplex DNA; test: Stabilization of 5'-FAM/3'-TAMRA labelled AR1 G-quadruplex oligonucleotide (unknown origin) assessed as change in melting temperature t1/2 at 1 uM after 16 hrs in presence of 100 mM K+ by FRET assay; format: nucleic-acid assay
How it was run: (§4)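 FRET melting: FAM/TAMRA dual-labelled oligos (0.25 μM) folded in 10 mM lithium cacodylate pH 7.4 with 100 mM KCl (95 °C 5 min, cooled 4 h); ligand added at 1 μM final, 16 h room temperature. FAM emission followed 30−95 °C at 1 °C/min; curves normalized 0 to 1, T1/2 at 0.5 fraction.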

[13] = Stabilization of 5'-FAM/3'-TAMRA labelled CTATAGCGCGCTATAG dsDNA (unknown origin) assessed as change in melting temperature t1/2 at 1 uM after 16 hrs in presence of 100 mM K+ by FRET assay; how it was run: as §4
[14] = test system: Quadruplex DNA; test: Stabilization of AR G-quadruplex oligonucleotide in human LNCAP cells assessed as reduction in basal AR mRNA expression at IC50 after 6 to 72 hrs by RT-PCR analysis; format: cell-based; how it was run: as §2
[15] = test system: Quadruplex DNA; test: Stabilization of 5'-FAM/3'-TAMRA labelled AR3 G-quadruplex oligonucleotide (unknown origin) assessed as change in melting temperature t1/2 at 1 uM after 16 hrs in presence of 100 mM K+ by FRET assay; format: nucleic-acid assay; how it was run: as §4
[16] = test system: PNT1A; test: Cytotoxicity against human PNT1A cells assessed as reduction in cell viability after 48 hrs by MTS assay; format: cell-based; how it was run: as §3
[17] = molecular target: Quadruplex DNA; test: Binding affinity to 5'-Biotinylated-AR1 G-quadruplex oligonucleotide (unknown origin) by SPR analysis; format: nucleic-acid assay
How it was run: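 SPR on streptavidin chip; 5′-biotinylated oligo folded by heating 95 °C 5 min in 10 mM lithium cacodylate, 150 mM KCl, then immobilized at 30 nM to about 600 RU; empty reference cell. Compound 0.7−400 nM in HEPES-KCl (pH 7.4, 0.15 M KCl, 3 mM EDTA) at 40 °C, 40 μL/min, 260 s contact, 600 s dissociation; glycine pH 2.0 regeneration; steady-state affinity fit; at least two independent runs.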

[18] = test system: Quadruplex DNA; test: Binding affinity to 5'-Biotinylated-AR1 G-quadruplex oligonucleotide (unknown origin) by SPR analysis relative to control; format: nucleic-acid assay
[19] = test system: Quadruplex DNA; test: Stabilization of AR G-quadruplex oligonucleotide in human 22Rv1 cells assessed as reduction in AR-VS protein level at IC50 after 48 hrs by Western immunoblot assay; format: cell-based
[20] = test system: Quadruplex DNA; test: Stabilization of AR G-quadruplex oligonucleotide in human 22Rv1 cells assessed as reduction in AR-FL protein level at IC50 after 48 hrs by Western immunoblot assay; format: cell-based

Structure (SMILES): CN1CCN(c2cc3c4c(c(NCCO)cc5c4c2C(=O)N(CCO)C5=O)C(=O)N(CCO)C3=O)CC1
Activity [1]: Tde | Activity [2]: inactive | Activity [3]: inactive | Activity [4]: inactive | Activity [5]: Tde | IC50 [6]: > 10000 nM | Activity [7]: inactive | IC50 [8]: 7670 nM | IC50 [9]: > 10000 nM | IC50 [10]: > 10000 nM | Activity [11]: inactive | ΔTm [12]: 0.1 °C | ΔTm [13]: < 0.1 °C | Activity [14]: inactive | ΔTm [15]: 0.4 °C | IC50 [16]: 7070 nM

Structure (SMILES): CN(C)CCCN1C(=O)c2ccc3c4c(c(NCCCCNc5cc6c7c(ccc8c7c5C(=O)N(CCCN(C)C)C8=O)C(=O)N(CCCN(C)C)C6=O)cc(c24)C1=O)C(=O)N(CCCN(C)C)C3=O
Kd [17]: 92.5 nM | IC50 [6]: 10100 nM | RBA [18]: 19% | IC50 [8]: > 10000 nM | IC50 [9]: 1930 nM | IC50 [10]: 3390 nM | ΔTm [12]: 11.3 °C | ΔTm [13]: 1.9 °C | ΔTm [15]: 19.7 °C | IC50 [16]: 2480 nM

Structure (SMILES): CN(C)CCN1C(=O)c2ccc3c4c(c(NCC(=O)Nc5ccc(O)c(CO)c5)cc(c24)C1=O)C(=O)N(CCN(C)C)C3=O
Kd [17]: 43.9 nM | IC50 [6]: > 10000 nM | RBA [18]: 41% | IC50 [8]: 3690 nM | IC50 [9]: 3040 nM | IC50 [10]: > 10000 nM | ΔTm [12]: 4.5 °C | ΔTm [13]: < 0.1 °C | ΔTm [15]: 9.3 °C | IC50 [16]: 1440 nM

Structure (SMILES): CN(C)CCCN1C(=O)c2ccc3c4c(c(NCCCCCCCNc5cc6c7c(ccc8c7c5C(=O)N(CCCN(C)C)C8=O)C(=O)N(CCCN(C)C)C6=O)cc(c24)C1=O)C(=O)N(CCCN(C)C)C3=O
Kd [17]: 182 nM | IC50 [6]: > 10000 nM | RBA [18]: 10% | IC50 [8]: 3450 nM | IC50 [9]: 6560 nM | IC50 [10]: 2190 nM | ΔTm [12]: 8.3 °C | ΔTm [13]: 1 °C | ΔTm [15]: 17 °C | IC50 [16]: 1890 nM

Continued by falling Kd [17], values first:

Kd [17]: 41.2 nM | RBA [18]: 43% | ΔTm [12]: 11 °C | ΔTm [13]: 5.1 °C | ΔTm [15]: 13 °C
Structure (SMILES): CN(C)CCCNc1cc2c3c(ccc4c3c1C(=O)N(CCCN(C)C)C4=O)C(=O)N(CCCN(C)C)C2=O
IC50 [6]: 6320 nM | IC50 [8]: 2430 nM | IC50 [9]: 3400 nM | IC50 [10]: 3880 nM | IC50 [16]: 590 nM

Kd [17]: 38.3 nM | RBA [18]: 47% | ΔTm [12]: 3.6 °C | ΔTm [13]: < 0.1 °C | ΔTm [15]: 6 °C
Structure (SMILES): CN(C)CCCN1C(=O)c2ccc3c4c(c5[nH]c(=O)c(=O)[nH]c5c(c24)C1=O)C(=O)N(CCCN(C)C)C3=O
IC50 [6]: > 10000 nM | IC50 [8]: > 10000 nM | IC50 [9]: 10300 nM | IC50 [10]: > 10000 nM | IC50 [16]: 1370 nM

Kd [17]: 34.2 nM | RBA [18]: 52% | ΔTm [12]: 7.2 °C | ΔTm [13]: < 0.1 °C | ΔTm [15]: 10 °C
Structure (SMILES): CN(C)CCN1C(=O)c2ccc3c4c(c(NCCc5ccc(O)c(CN(C)C)c5)cc(c24)C1=O)C(=O)N(CCN(C)C)C3=O
IC50 [6]: 320 nM | Activity [19]: Active | IC50 [8]: 100 nM | IC50 [9]: 390 nM | IC50 [10]: 300 nM | IC50 [16]: 350 nM | Activity [20]: Active

Kd [17]: 21.4 nM | RBA [18]: 84% | ΔTm [12]: 5.6 °C | ΔTm [13]: < 0.1 °C | ΔTm [15]: 9 °C
Structure (SMILES): CN(C)CCN1C(=O)c2ccc3c4c(c(C#Cc5ccc(CN(C)C)c(O)c5)cc(c24)C1=O)C(=O)N(CCN(C)C)C3=O
IC50 [6]: 340 nM | IC50 [8]: 970 nM | IC50 [9]: 590 nM | IC50 [10]: 550 nM | IC50 [16]: 130 nM
